Measured values as given in ChEMBL document CHEMBL2417391, “Additional cytotoxic pyridoacridine alkaloids from the ascidian Cystodytes violatinctus and biogenetic considerations” (J Nat Prod, 2013).

Experiments:
Assay type in all cases: functional, cell-based
HCT-116 = test: Cytotoxicity against human HCT116 cells after 48 hrs by MTT assay; conditions: HCT-116, 48 h
Procedure, shortened: (§1)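 Colon lines HCT116 and SW480 kept in DMEM with 10% FBS, 2 mM L-glutamine, penicillin/streptomycin. 20 × 10^3 cells/well seeded, overnight adhesion, then 48 h treatment at 10−10 to 10−4 M, serially diluted in medium from 10−2 M DMSO stock; triplicates. Viability by MTT (3 h), formazan in 2-propanol/HCl read at 540 nm; IC50 by sigmoidal curve fitting.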

SW480 = test: Cytotoxicity against human SW480 cells after 48 hrs by MTT assay; conditions: SW480, 48 h; procedure, shortened: as §1
A-375 = test: Cytotoxicity against human A375 cells after 48 hrs by MTT assay; conditions: A-375, 48 h
Procedure, shortened: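 A375 melanoma cells grown in RPMI complete medium with 10% FBS, 2 mM L-glutamine, penicillin/streptomycin. Seeded 20 × 10^3 cells/well, adhered overnight, then exposed 48 h to serial dilutions from 10−10 to 10−4 M (from 10−2 M DMSO stock) in triplicate. MTT 1 mg/mL added for 3 h, formazan dissolved in 2-propanol/HCl, absorbance 540 nm; IC50 from sigmoidal dose–response fit.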

| Structure (SMILES) | IC50 (HCT-116) [µM] | IC50 (SW480) [µM] | IC50 (A-375) [µM] |
| --- | --- | --- | --- |
| CC(C)=CC(=O)NCCc1c2c3c(ccnc3c3ncsc13)-c1ccccc1N2 | 14.4 | 8.02 | 11.8 |
| CC(C)=CC(=O)NCCc1c2c(c3nccc4c3c1Nc1ccccc1-4)NC(=O)CS2 | 19 | 9.99 | > 10 |
| C/C=C(\C)C(=O)Nc1cc2cc(O)c3nccc4c5ccccc5n1c2c34 | 18.9 | > 10 | > 10 |
| CC(C)=CC(=O)Nc1cc2cc(O)c3nccc4c5ccccc5n1c2c34 | 4.32 | 8.48 | 6 |
| C/C=C(\C)C(=O)NCCc1c2c3c(ccnc3c3ncsc13)-c1ccccc1N2 | > 10 | 3.3 | > 10 |
| C/C=C(\C)C(=O)NCCc1c2c(c3nccc4c3c1Nc1ccccc1-4)NC(=O)CS2 | > 10 | > 10 | > 10 |
| O=C1c2cccnc2-c2nccc3c2c1nc1ccccc13 [ASCIDIDEMIN] | 0.25 | 0.1 | 0.38 |
